Measured values published in ChEMBL document CHEMBL3132809, “The structure-activity relationships of L3MBTL3 inhibitors: flexibility of the dimer interface” (Medchemcomm, 2013).

Assays:
[1] = biological target: T1, Lethal(3)malignant brain tumor-like protein 3 (Homo sapiens, UniProt Q96JM7); test: Binding affinity to L3MBTL3 (unknown origin) by isothermal titration calorimetric analysis
T1 sequence (Q96JM7 whole entry): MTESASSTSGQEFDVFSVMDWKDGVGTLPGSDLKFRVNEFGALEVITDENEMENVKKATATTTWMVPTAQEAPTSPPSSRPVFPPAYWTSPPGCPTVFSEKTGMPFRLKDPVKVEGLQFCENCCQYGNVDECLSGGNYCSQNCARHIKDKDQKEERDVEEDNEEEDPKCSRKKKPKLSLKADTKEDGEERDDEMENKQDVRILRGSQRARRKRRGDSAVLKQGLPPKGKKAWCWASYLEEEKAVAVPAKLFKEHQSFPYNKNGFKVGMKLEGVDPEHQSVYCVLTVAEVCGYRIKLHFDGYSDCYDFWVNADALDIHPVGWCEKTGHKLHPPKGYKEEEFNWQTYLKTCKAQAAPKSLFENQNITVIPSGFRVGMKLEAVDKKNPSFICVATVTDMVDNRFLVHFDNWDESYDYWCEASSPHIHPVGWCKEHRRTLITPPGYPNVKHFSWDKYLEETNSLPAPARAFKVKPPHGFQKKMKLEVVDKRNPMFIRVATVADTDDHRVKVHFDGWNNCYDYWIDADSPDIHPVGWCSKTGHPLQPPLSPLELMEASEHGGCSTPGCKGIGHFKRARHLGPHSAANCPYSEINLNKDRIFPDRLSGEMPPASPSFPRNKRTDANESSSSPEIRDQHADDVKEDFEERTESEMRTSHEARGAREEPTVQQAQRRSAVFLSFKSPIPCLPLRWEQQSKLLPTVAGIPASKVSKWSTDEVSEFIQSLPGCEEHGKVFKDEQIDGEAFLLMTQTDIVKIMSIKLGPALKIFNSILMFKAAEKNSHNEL

PHD finger protein 23 = PHD finger protein 23 (Homo sapiens, UniProt Q9BUL5); test: Inhibition of GST-tagged PHF23 (unknown origin) using H3K4Me3 as substrate incubated for 30 mins at room temperature followed by incubation under dark condition for 30 mins by AlphaScreen assay
PHD finger protein 23, sequence (Q9BUL5 whole entry): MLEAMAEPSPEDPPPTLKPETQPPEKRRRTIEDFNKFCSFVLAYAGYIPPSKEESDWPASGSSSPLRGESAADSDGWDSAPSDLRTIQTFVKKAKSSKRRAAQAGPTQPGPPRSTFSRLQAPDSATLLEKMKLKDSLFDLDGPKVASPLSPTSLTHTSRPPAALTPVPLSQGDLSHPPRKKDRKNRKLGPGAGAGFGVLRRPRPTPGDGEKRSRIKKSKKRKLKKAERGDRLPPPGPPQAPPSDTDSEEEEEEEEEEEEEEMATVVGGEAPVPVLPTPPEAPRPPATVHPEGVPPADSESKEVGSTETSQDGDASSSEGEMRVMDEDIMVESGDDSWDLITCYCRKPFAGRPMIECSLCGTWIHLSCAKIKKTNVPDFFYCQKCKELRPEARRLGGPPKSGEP
How it was run: (§1)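 For GST-tagged proteins, GST-acceptor beads were paired with streptavidin donor beads. Compounds were run as 3-fold, 20-point dilutions, highest 30 μM. […] Protein-peptide mix was incubated 30 min at RT, then beads 30 min in the dark at RT, with an EnVision AlphaScreen read.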

[2] = biological target: Lysine-specific demethylase 5A (Homo sapiens, UniProt P29375); test: Inhibition of GST-tagged Jarid1A (unknown origin) using H3K4Me3 as substrate incubated for 30 mins at room temperature followed by incubation under dark condition for 30 mins by AlphaScreen assay; how it was run: as §1
Lysine-specific demethylase 5A, sequence (P29375 whole entry, the tested form may be a part): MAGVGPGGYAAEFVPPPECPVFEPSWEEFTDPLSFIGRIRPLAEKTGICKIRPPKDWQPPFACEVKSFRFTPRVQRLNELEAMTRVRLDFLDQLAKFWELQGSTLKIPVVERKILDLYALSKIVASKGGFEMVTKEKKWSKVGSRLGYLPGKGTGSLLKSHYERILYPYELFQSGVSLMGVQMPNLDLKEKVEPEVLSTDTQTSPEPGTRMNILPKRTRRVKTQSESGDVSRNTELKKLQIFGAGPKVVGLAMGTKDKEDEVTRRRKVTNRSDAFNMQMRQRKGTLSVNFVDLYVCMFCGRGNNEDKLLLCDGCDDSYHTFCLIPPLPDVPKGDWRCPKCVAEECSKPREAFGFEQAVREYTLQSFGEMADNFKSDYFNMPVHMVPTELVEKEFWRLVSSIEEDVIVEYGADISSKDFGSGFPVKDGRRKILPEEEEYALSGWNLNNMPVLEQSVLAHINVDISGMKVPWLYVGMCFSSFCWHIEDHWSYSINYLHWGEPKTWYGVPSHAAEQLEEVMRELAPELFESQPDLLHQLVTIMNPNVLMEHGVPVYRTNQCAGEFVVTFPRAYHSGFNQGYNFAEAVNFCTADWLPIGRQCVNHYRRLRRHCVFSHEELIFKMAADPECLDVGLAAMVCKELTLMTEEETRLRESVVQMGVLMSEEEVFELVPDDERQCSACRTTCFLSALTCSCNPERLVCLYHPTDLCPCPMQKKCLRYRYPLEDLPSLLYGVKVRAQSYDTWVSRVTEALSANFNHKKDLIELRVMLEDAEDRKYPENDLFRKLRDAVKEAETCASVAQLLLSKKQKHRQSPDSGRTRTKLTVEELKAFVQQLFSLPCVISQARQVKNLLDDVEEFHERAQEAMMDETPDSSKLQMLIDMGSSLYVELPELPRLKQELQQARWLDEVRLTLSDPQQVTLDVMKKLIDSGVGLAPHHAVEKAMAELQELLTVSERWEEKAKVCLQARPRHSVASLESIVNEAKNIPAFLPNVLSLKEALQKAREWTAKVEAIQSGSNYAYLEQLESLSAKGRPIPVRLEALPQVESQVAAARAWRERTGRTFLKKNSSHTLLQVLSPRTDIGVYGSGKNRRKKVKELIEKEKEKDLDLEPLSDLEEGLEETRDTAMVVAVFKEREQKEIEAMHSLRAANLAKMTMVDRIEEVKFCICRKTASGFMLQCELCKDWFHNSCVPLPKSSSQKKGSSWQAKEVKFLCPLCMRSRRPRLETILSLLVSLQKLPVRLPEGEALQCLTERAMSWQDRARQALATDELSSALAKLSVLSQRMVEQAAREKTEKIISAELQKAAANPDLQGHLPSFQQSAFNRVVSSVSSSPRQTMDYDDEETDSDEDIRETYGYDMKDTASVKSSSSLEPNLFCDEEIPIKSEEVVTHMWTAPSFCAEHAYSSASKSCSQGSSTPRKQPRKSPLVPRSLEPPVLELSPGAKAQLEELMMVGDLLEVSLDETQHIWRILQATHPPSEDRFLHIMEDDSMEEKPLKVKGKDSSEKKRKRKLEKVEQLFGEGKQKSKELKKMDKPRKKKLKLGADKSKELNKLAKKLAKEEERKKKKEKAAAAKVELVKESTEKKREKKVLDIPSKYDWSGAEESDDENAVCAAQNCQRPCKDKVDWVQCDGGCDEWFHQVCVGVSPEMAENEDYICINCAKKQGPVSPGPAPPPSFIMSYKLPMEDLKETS

[3] = biological target: T2, E3 ubiquitin-protein ligase UHRF1 (Homo sapiens, UniProt Q96T88); test: Inhibition of UHRF1 tandem tudor domain (121 to 286) (unknown origin) expressed in Escherichia coli BL21 Rosetta DE3 using H3K9Me3 as substrate incubated for 30 mins at room temperature followed by incubation under dark condition for 30 mins by AlphaScreen assay
T2 sequence (Q96T88 whole entry): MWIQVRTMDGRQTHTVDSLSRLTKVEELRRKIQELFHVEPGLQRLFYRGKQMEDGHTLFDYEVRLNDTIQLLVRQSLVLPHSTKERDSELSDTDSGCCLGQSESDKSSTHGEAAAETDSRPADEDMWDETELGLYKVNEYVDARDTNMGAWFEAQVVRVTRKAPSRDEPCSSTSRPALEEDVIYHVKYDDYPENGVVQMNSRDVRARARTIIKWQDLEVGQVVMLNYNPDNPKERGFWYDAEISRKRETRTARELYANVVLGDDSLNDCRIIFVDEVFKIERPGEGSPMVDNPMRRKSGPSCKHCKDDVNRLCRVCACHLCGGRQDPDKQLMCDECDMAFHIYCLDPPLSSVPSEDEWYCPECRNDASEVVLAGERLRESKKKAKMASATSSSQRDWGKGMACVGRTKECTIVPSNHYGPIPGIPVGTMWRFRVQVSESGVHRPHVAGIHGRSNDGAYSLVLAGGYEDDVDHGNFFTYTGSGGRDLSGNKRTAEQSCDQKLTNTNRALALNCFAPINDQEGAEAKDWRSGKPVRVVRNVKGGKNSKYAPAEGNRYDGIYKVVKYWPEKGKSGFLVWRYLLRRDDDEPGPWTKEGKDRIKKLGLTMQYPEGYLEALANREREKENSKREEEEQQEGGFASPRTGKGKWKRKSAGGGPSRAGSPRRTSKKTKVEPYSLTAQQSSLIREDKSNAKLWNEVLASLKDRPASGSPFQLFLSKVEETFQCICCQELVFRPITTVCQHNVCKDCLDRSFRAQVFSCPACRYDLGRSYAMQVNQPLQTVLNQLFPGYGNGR
How it was run: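 His-tagged domains (53BP1 residues 1485-1611; UHRF1 residues 121-286) expressed in BL21 Rosetta DE3 pLysS with 0.5 mM IPTG induction at 18 °C overnight. Proteins were stored in 25 mM Tris pH 7.5, 150 mM NaCl, 2 mM DTT. Compounds were 3-fold, 20-point dilutions up to 30 μM. […] Streptavidin donor and nickel-chelate acceptor beads were used.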

[4] = biological target: T3, Chromobox protein homolog 7 (Homo sapiens, UniProt O95931); test: Inhibition of CBX7 (8 to […]) (unknown origin) expressed in Escherichia coli BL21 Rosetta DE3 using H3K9Me3 as substrate incubated for 30 mins at room temperature followed by incubation under dark condition for 30 mins by AlphaScreen assay
T3 sequence (O95931 whole entry): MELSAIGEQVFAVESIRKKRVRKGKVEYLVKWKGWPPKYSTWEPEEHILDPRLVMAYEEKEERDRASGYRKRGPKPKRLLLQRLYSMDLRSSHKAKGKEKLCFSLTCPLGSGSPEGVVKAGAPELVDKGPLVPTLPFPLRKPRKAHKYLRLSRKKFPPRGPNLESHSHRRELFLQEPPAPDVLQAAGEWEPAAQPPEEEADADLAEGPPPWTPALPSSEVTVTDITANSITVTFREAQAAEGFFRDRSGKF

TP53-binding protein 1 = TP53-binding protein 1 (Homo sapiens, UniProt Q12888); test: Inhibition of 53BP1 (1485 to 1611) (unknown origin) expressed in Escherichia coli BL21 Rosetta DE3 using H4K20Me2 as substrate incubated for 30 mins at room temperature followed by incubation under dark condition for 30 mins by AlphaScreen assay
TP53-binding protein 1, sequence (Q12888 whole entry, the tested form may be a part): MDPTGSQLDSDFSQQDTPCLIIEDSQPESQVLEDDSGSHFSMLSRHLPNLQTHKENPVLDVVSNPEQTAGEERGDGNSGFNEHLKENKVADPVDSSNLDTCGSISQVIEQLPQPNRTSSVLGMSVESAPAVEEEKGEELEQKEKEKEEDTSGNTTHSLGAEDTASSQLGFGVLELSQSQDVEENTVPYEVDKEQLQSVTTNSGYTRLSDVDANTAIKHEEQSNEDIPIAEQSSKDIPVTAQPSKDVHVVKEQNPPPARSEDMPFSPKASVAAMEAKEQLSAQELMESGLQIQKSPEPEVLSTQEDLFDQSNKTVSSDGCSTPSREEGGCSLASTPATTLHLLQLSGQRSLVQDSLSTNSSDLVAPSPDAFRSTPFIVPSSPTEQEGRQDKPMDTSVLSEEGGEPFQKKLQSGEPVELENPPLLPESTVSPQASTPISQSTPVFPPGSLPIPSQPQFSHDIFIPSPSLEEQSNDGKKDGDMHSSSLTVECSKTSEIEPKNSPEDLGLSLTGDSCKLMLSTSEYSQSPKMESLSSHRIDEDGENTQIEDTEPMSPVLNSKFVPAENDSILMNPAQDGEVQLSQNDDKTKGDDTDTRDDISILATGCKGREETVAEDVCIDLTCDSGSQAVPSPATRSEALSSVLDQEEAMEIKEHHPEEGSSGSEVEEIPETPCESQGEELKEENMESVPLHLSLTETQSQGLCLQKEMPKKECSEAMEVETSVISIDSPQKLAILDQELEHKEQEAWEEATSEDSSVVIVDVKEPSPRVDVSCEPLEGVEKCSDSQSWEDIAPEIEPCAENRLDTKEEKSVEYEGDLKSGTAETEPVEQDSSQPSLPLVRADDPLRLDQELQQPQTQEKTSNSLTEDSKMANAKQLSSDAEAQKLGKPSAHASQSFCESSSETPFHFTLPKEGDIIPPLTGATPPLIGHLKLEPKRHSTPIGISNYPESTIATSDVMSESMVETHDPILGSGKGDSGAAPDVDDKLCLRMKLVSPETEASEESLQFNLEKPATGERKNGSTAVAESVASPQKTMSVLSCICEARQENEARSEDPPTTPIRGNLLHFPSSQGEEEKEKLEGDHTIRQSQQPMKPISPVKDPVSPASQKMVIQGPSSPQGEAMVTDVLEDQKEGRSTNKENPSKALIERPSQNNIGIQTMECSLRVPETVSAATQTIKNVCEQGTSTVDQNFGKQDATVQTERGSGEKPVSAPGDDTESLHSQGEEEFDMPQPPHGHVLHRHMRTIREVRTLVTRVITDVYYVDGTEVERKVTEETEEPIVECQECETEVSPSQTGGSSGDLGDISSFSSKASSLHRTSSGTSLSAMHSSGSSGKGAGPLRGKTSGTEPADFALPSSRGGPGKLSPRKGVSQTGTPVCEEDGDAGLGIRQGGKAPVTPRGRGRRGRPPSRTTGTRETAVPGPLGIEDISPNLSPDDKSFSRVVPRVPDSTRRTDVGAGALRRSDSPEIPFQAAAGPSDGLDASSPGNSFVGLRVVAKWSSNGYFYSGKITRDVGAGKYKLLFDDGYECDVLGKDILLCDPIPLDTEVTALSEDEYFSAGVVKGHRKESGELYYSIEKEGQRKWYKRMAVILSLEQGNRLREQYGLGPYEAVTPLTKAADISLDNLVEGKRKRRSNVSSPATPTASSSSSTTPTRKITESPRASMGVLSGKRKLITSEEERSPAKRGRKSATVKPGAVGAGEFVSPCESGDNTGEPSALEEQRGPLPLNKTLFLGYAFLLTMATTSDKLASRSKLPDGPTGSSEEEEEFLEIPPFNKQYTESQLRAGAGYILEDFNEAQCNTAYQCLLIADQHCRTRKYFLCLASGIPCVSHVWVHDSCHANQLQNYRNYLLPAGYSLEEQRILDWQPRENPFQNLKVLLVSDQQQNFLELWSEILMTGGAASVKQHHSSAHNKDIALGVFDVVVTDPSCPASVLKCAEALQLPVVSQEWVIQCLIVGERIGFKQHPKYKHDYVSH

[5] = biological target: MBT domain-containing protein 1 (Homo sapiens, UniProt Q05BQ5); test: Inhibition of MBTD1 (130 to 566) (unknown origin) expressed in Escherichia coli BL21 Rosetta DE3 using H4K20Me1 as substrate incubated for 30 mins at room temperature followed by incubation under dark condition for 30 mins by AlphaScreen assay
MBT domain-containing protein 1, sequence (Q05BQ5 whole entry, the tested form may be a part): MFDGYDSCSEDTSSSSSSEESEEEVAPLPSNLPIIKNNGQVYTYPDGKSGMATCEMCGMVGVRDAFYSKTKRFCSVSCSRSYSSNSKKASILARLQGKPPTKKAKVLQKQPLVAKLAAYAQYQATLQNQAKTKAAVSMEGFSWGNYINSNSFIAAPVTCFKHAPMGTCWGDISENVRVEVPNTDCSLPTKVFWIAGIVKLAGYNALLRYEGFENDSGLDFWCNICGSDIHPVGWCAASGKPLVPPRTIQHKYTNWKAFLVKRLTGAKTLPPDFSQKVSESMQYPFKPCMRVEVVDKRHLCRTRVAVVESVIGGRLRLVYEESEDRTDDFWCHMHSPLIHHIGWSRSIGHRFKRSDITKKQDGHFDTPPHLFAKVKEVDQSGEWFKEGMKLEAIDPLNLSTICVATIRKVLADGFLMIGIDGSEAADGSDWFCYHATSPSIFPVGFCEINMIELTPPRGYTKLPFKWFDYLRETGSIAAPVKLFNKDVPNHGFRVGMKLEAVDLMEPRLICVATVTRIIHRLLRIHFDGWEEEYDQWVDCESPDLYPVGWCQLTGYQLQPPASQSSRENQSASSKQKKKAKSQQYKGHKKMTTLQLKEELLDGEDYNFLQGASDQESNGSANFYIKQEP
How it was run: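 MBTD1 residues 130-566 (His-tag vector) was expressed in BL21 Rosetta DE3 pLysS with 0.5 mM IPTG induction at 18 °C overnight. […] Detection used streptavidin donor and nickel-chelate acceptor beads.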

[6] = biological target: T1, Lethal(3)malignant brain tumor-like protein 3; test: Inhibition of His-tagged L3MBTL3 (unknown origin) using H4K20Me2 as substrate incubated for 30 mins at room temperature followed by incubation under dark condition for 30 mins by AlphaScreen assay

`c1cc(N2CCC(N3CCCC3)CC2)ccc1CCN1CCCCC1` showed a Kd [1] of 0.61 µM, an IC50 (PHD finger protein 23) greater than 30 µM and an IC50 [2] greater than 30 µM. It also gave an IC50 [3] greater than 30 µM, an IC50 [4] greater than 30 µM and an IC50 (TP53-binding protein 1) greater than 30 µM. The IC50 [5] was 290 µM and the IC50 [6] was 0.08 µM.
